How the values were obtained:
SK-OV-3 = assay: 50% inhibition of cell growth against SKOV-3 cell line; type: functional; conditions: Homo sapiens
In short: (§1)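 Tested in the NCI human tumour cell line panel. GI50 (nM) is the drug concentration inhibiting cell growth to 50% of controls. The panel mean ("Mid") is the average GI50 over the whole cell line panel.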

Jurkat = assay: Inhibitory activity against wild-type human Jurkat leukemia cells; type: functional, cell-based
In short: (§2)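 Growth inhibition in microculture with drug present throughout. Seeding was 4.5 × 10³ P388, 10³ Lewis lung or 3.75 × 10³ wild-type Jurkat cells per well. Exposure was 3 days for P388 and 4 days for the others. IC50 (nM) is the drug concentration reducing cell number to 50% of control cultures. Each value averages at least two independent duplicate determinations; CV 15–22%.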

CAKI-1 = assay: 50% inhibition of cell growth against CAK1 cell line; type: functional; conditions: Homo sapiens; in short: as §1
[1] = test system: Lewis lung carcinoma cell line; assay: Inhibitory activity against Murine Lewis lung carcinoma cells; type: functional, cell-based; conditions: Mus musculus; in short: as §2
NCI/ADR-RES = assay: 50% inhibition of cell growth against NCI/ADRcell line; type: functional; conditions: Homo sapiens; in short: as §1
[2] = The average concentration resulting in inhibition of cell growth to 50% whole cell line panel; type: functional; in short: as §1
HT-29 = assay: 50% inhibition of cell growth against HT-29 cell line; type: functional; conditions: Homo sapiens; in short: as §1
MCF7 = assay: 50% inhibition of cell growth against MCF-7 cell line; type: functional; conditions: Homo sapiens; in short: as §1
P388 = assay: Inhibitory activity against Murine P388 leukemia cells; type: functional, cell-based; conditions: Mus musculus; in short: as §2
HCT-116 = assay: 50% inhibition of cell growth against HCT116 cell line; type: functional; conditions: Homo sapiens; in short: as §1

Compound	GI50 (SK-OV-3) [µM]	IC50 (Jurkat) [µM]	IC50 [1] [µM]	GI50 (HT-29) [µM]	GI50 (MCF7) [µM]	IC50 (P388) [µM]	GI50 (HCT-116) [µM]	GI50 (CAKI-1) [µM]	GI50 (NCI/ADR-RES) [µM]	GI50 [2] [µM]
Cc1cccc2nc3cccc(C(=O)NCCCN(C)CCCNC(=O)c4cccc5nc6cccc(C)c6nc45)c3nc12	0.22	0.0057	0.0016	< 0.01	< 0.01	0.015	< 0.01	< 0.01	0.019	0.02
CN(CCCNC(=O)c1cccc2nc3c(ccc4ccccc43)nc12)CCCNC(=O)c1cccc2nc3c(ccc4ccccc43)nc12	–	0.29	0.41	–	–	0.45	–	–	–	–
COc1ccc2nc3c(C(=O)NCCCN(C)CCCNC(=O)c4cccc5nc6cc(OC)ccc6nc45)cccc3nc2c1	9.66	0.195	0.064	0.093	2	0.6	0.037	3.02	20	4.17
CN(CCCNC(=O)c1cccc2nc3ccc(Cl)cc3nc12)CCCNC(=O)c1cccc2nc3ccc(Cl)cc3nc12	1.88	0.042	0.044	< 0.01	< 0.01	0.097	< 0.01	0.062	0.24	0.07
Cc1cc(C(=O)NCCCN(C)CCCNC(=O)c2cc(C)cc3nc4ccccc4nc23)c2nc3ccccc3nc2c1	12	0.208	0.048	0.13	0.31	0.472	0.47	0.17	5.73	0.725
Cc1ccc(C)c2nc3c(C(=O)NCCCN(C)CCCNC(=O)c4cccc5nc6c(C)ccc(C)c6nc45)cccc3nc12	0.074	0.021	0.0053	< 0.01	< 0.01	0.026	< 0.01	< 0.01	0.035	0.034
CN(CCCNC(=O)c1cccc2nc3ccccc3nc12)CCCNC(=O)c1cccc2nc3ccccc3nc12	0.85	0.173	0.107	0.044	0.12	0.52	0.016	0.225	1.05	0.21
CN(CCCNC(=O)c1cccc2nc3cccc(N(C)C)c3nc12)CCCNC(=O)c1cccc2nc3cccc(N(C)C)c3nc12	10	0.695	0.31	0.53	1.82	2.28	0.43	2.91	11	2.51
COc1ccc2nc3cccc(C(=O)NCCCN(C)CCCNC(=O)c4cccc5nc6ccc(OC)cc6nc45)c3nc2c1	0.8	0.03	0.024	< 0.01	< 0.01	0.075	< 0.01	0.082	1.21	0.072

More lines, main results first:

GI50 (SK-OV-3) [µM]	IC50 (Jurkat) [µM]	IC50 [1] [µM]	GI50 (HT-29) [µM]	GI50 (MCF7) [µM]	IC50 (P388) [µM]	GI50 (HCT-116) [µM]	Compound	GI50 (CAKI-1) [µM]	GI50 (NCI/ADR-RES) [µM]	GI50 [2] [µM]
0.79	0.014	0.0088	0.07	0.035	0.039	< 0.01	CN(CCCNC(=O)c1cccc2nc3cccc(Cl)c3nc12)CCCNC(=O)c1cccc2nc3cccc(Cl)c3nc12	0.015	0.35	0.093
11	1.25	1.31	1.79	3.48	3.45	1.77	CN(CCCNC(=O)c1cccc2nc3cccc(Oc4ccccc4)c3nc12)CCCNC(=O)c1cccc2nc3cccc(Oc4ccccc4)c3nc12	5.36	1.63	3.16
14	0.177	0.12	0.4	0.46	0.294	0.225	CN(CCCNC(=O)c1cccc2nc3cccc(F)c3nc12)CCCNC(=O)c1cccc2nc3cccc(F)c3nc12	1.73	7.45	1.32
11	0.148	0.108	0.09	0.33	0.69	0.325	Cc1ccc2nc3cccc(C(=O)NCCCN(C)CCCNC(=O)c4cccc5nc6ccc(C)cc6nc45)c3nc2c1	0.24	1.57	0.29
5.84	0.28	0.072	0.235	0.55	0.623	0.455	Cc1ccc2nc3c(C(=O)NCCCN(C)CCCNC(=O)c4cccc5nc6cc(C)ccc6nc45)cccc3nc2c1	0.43	2.66	0.6
1.96	0.249	0.083	0.08	0.33	2.96	0.035	CN(CCCNC(=O)c1cccc2nc3cc(Cl)ccc3nc12)CCCNC(=O)c1cccc2nc3cc(Cl)ccc3nc12	0.53	1.14	0.56
1.46	0.074	0.012	< 0.01	0.11	0.204	0.018	CN(CCCNC(=O)c1cc(Cl)cc2nc3ccccc3nc12)CCCNC(=O)c1cc(Cl)cc2nc3ccccc3nc12	1.17	0.125	0.18
2.03	0.0098	0.0052	0.04	< 0.01	0.029	< 0.01	Cc1ccc(Cl)c2nc3cccc(C(=O)NCCCN(C)CCCNC(=O)c4cccc5nc6c(Cl)ccc(C)c6nc45)c3nc12	< 0.01	0.05	0.05
–	0.102	0.026	–	–	0.375	–	Cc1ccc(C(=O)NCCCN(C)CCCNC(=O)c2ccc(C)c3nc4ccccc4nc23)c2nc3ccccc3nc12	–	–	–
1.56	0.124	0.16	0.035	0.047	0.815	< 0.01	COc1cccc2nc3cccc(C(=O)NCCCN(C)CCCNC(=O)c4cccc5nc6cccc(OC)c6nc45)c3nc12	1.42	21	0.575
–	0.209	0.151	–	–	7.74	–	CN(CCCNC(=O)c1cccc2nc3c(Cl)cccc3nc12)CCCNC(=O)c1cccc2nc3c(Cl)cccc3nc12	–	–	–
88	2.37	8.37	0.135	4.07	12	0.285	CN(CCCNC(=O)c1c(Cl)ccc2nc3ccccc3nc12)CCCNC(=O)c1c(Cl)ccc2nc3ccccc3nc12	34	> 100	5.75
–	0.009	0.0032	–	–	0.024	–	CN(CCCNC(=O)c1cccc2nc3ccc4ccccc4c3nc12)CCCNC(=O)c1cccc2nc3ccc4ccccc4c3nc12	–	–	–
12	0.172	0.046	0.27	0.48	0.584	0.063	Cc1cccc2nc3c(C(=O)NCCCN(C)CCCNC(=O)c4cccc5nc6c(C)cccc6nc45)cccc3nc12	0.37	0.92	0.74

Reference: ChEMBL document CHEMBL1132997, “Bis(phenazine-1-carboxamides): structure-activity relationships for a new class of dual topoisomerase I/II-directed anticancer drugs” (J Med Chem, 2000)
